# Reference: the RNAGym collection of RNA variant scans (doi:10.1126/science.aae0568)
# Variants at the floor of the assay were thinned out.
# B1: tRNA (parent)
# chain: GUUCCGUUGGCGUAAUGGUAACGCGUCUCCCUCCUAAGGAGAAGACUGCGGGUUCGAGUCCCGUACGGAACG
# Variants of: B1
# Experiment: yeast fitness relative to wild type (ratio to wild type); higher = fitter; tRNA-Arg(CCU), competitive growth, 37 C, YPD
# Outline: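 Gene amplicons from the start population and from each of six end populations were read by 100-nucleotide paired-end sequencing. Those end populations came from pooled Saccharomyces cerevisiae strains carrying tRNA-Arg(CCU) gene variants at the native locus, competed in YPD at 37°C for 24 hours. Fitness relative to wild type was worked out from changes in genotype frequencies. Genotypes needed ≥ 100 starting reads, and estimates < 0.5 were set to 0.5.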
row,Variant,yeast fitness
1,C24U C31A C34A G56C,≤ 0.5
2,G25A A36U C49U,0.545
3,C24U C29U A42G U59C,≤ 0.5
4,C24U G56C A57G,≤ 0.5
5,C24U G38C C62G,0.623
6,G25A C30U C60G,0.541
7,G25A A37G,0.699
8,G25A A37C,0.757
9,G25A A37U,0.652
10,C24U C31U A42G,0.574
11,C24U G44C C62U,0.784
12,C24U C61U A70C,0.714
13,C24U C30U C31G,0.623
14,C24U A45U A57C G68A,≤ 0.5
15,C24U U35A,0.806
16,C24U U32A C33G,≤ 0.5
17,C24U U26G A43G A70U,0.597
18,C24U C31A C55G A57U,0.532
19,G25A A40U C61U,0.669
20,C24U U53A C66U A70U,≤ 0.5
21,C24U C30U G58C A70G,≤ 0.5
22,C24U C34U C46A G67A,≤ 0.5
23,G25A A43C C66A,0.581
24,G25A C31A A45C G50A A69U,≤ 0.5

row,Variant,yeast fitness
1,C24U U32C A43U,0.768
2,C24U C27U A40G G44A G50C,≤ 0.5
3,C24U C34U C49U C61U,≤ 0.5
4,G25A C29U C49U C61A,≤ 0.5
5,G25A C29U C49U A65C,≤ 0.5
6,C24U C55A U59G A65C,≤ 0.5
7,C24U C27U G50C,≤ 0.5
8,C24U U32C A69U,0.818
9,C24U U59C,0.879
10,C24U U59G,0.712
11,C24U G48U,0.783
12,C24U G41C C49A,0.778
13,C24U C49G G56C,≤ 0.5
14,C24U C27A C30U G63U,≤ 0.5
15,G25A A43U U54A,0.565
16,C24U A43U U47G G67A,0.53
17,G25A A37C G38C C60U C62U A69U,≤ 0.5
18,C24U G25C C30U A45U C49G A65U,≤ 0.5
19,C24U C30G C61U A65U C66U,≤ 0.5
20,C24U C27U A43C U47C,0.618
21,C24U G39C C61U,0.549
22,G25A C30U U54A,0.533
23,C24U U47C G67C,0.688
24,C24U C29U A42G C55U,≤ 0.5

row,Variant,yeast fitness
1,C24U C46A C55U G58C,0.793
2,C24U U47C,0.997
3,C24U A45U,0.919
4,C24U C31A A57C,0.704
5,C24U C33G U53C C55U A70G,≤ 0.5
6,G25A A65U,0.981
7,G25A A43C A70G,0.745
8,C24U C31G A65U,0.508
9,C24U U47C U59C,0.684
10,G25A A45C U53C C55U G56C,≤ 0.5
11,C24U U32A G38A A57U,≤ 0.5
12,C24U G25A C30U G50A G56A,≤ 0.5
13,C24U C34U C46A,≤ 0.5
14,C24U C34U C46U,≤ 0.5
15,C24U A45U C55U G67U,≤ 0.5
16,C24U C49U,0.969
17,C24U C49A,0.716
18,C24U U26A U28G U54G C61U,≤ 0.5
19,C24U G67C G68A,0.587
20,G25A A42U A43C G44A,0.764
21,G25A A40C A70U,0.625
22,C24U A43U U47G U53C,≤ 0.5
23,C24U G51C C55U,≤ 0.5
24,C24U G58A A65C,0.707

row,Variant,yeast fitness
1,C24U C34U A40G C55G,≤ 0.5
2,C24U C33U G44C,0.633
3,C24U C29G C33U A57G,≤ 0.5
4,C24U C34G,0.72
5,C24U C34U,0.688
6,C24U G56C,0.792
7,C24U C55G C61G,≤ 0.5
8,C24U A43U C66U,0.801
9,C24U A43U U47C,0.794
10,C24U C34U G56C A57G G68U,≤ 0.5
11,G25A A37U G56A C66U,≤ 0.5
12,G25A A45G A65G,0.823
13,C24U G48A C62G A69U,0.606
14,C24U G25A C30U G50A G68C,≤ 0.5
15,C24U C27G U59A A70G,≤ 0.5
16,C24U G56A G67A,0.731
17,C24U C31A C33A C34U C46A,≤ 0.5
18,C24U U32A C33G C60U A69G,≤ 0.5
19,C24U C33U C46U C49A C62U A69U,≤ 0.5
20,C24U U59A U64C,≤ 0.5
21,C24U C33G G52C C61U,≤ 0.5
22,C24U U26C C49U,0.692
23,C24U C61U U64C,0.697
24,G25A A40U A42C A45U U47C A65G,0.664

row,Variant,yeast fitness
1,C24U C34G G51A,0.663
2,G25A A37U C61A,0.616
3,C24U U32G A40U U64G,0.593
4,C24U C31G U64C,0.572
5,C24U U35C A70U,0.541
6,C24U A57C,0.601
7,C24U A57U,0.641
8,C24U C66G G68C,≤ 0.5
9,C24U A45U A69U,0.78
10,C24U C27A C30U,0.597
11,G25A C29G A45C C46G,≤ 0.5
12,C24U A43U C55G,0.588
13,C24U C49U U64A,≤ 0.5
14,G25A C27U A36U,0.53
15,C24U C30U C31G A57G,0.576
16,C24U C27A U53A C66U,≤ 0.5
17,C24U C60A,0.527
18,C24U C33A U47C,0.516
19,C24U C31A U54G,0.75
20,C24U A70U,0.881
21,G25A A43G C49U,0.94
22,G25A C30U,1
23,C24U C34G C62U,0.584
24,C24U A45U G58A,0.647

row,Variant,yeast fitness
1,C24U G44A U54G G67A,≤ 0.5
2,C24U G44C G58C,0.995
3,C24U C31G G44A U64A,≤ 0.5
4,C24U U26A U28G U54G,0.545
5,G25A A36G,0.962
6,G25A A45G G48A G50C A69C,≤ 0.5
7,C24U C33G C34U,0.672
8,C24U C31G A43G,0.69
9,C24U A45G A65G,0.757
10,C24U C29U A36C A42U A57U,0.518
11,C24U A57G C61G,≤ 0.5
12,G25A C27G G41C,0.671
13,G25A C27G C29G C46A A65G C66U,≤ 0.5
14,C24U G41A C61G,0.587
15,C24U G48A U64A,≤ 0.5
16,C24U C62G U64G,≤ 0.5
17,G25A C30G A57G,0.582
18,C24U U35G C46A,≤ 0.5
19,C24U C46U A65U,0.714
20,C24U G63U,0.627
21,C24U C30G C31A A43G,≤ 0.5
22,C24U C34U G41A,0.539
23,G25A A42G,0.89
24,G25A A42U,0.813

row,Variant,yeast fitness
1,C24U C33G C34U C62U,≤ 0.5
2,C24U C34U A40G G50A C55G,≤ 0.5
3,C24U U47A C66U,≤ 0.5
4,C24U C30U C49U U53C,≤ 0.5
5,C24U G58C A65U,0.644
6,C24U U35A A40G,0.576
7,C24U C30U C34U G52A,≤ 0.5
8,G25A C30U A43G G52A,0.701
9,C24U C29A U32A C46G A57C,0.5
10,C24U C55G A70U,0.698
11,C24U C66U,0.794
12,G25A A40C C46U C55U,0.672
13,C24U U32G G56A,0.53
14,C24U U32G G52C G63A G68C,≤ 0.5
15,C24U C29U A42G U59A C61U,≤ 0.5
16,C24U C31U C49U A70U,0.64
17,G25A A37U A40C G67A,≤ 0.5
18,C24U C46U A70U,0.75
19,C24U C34G A57U C61G,≤ 0.5
20,C24U C31A C49U A57C,≤ 0.5
21,C24U C34A G39A,0.535
22,C24U C31G G44A,0.508
23,C24U A69U A70C,0.756
